Reference: ChEMBL document CHEMBL3352250, “Antibacterial secondary metabolites from an endophytic fungus, Eupenicillium sp. LG41” (2014)
Converted amounts (≈) assume the structure as drawn. The source made the active and inactive calls. The calls are words filed in the database; no cut-off is given here.

Tests used:
Type in all cases: functional
[1] = system: Colletotrichum circinans; assay: Antimicrobial activity against Colletotrichum circinans incubated for 48 hrs by disk diffusion method
In short: (§1)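 Disk diffusion on potato dextrose agar, 4 mm deep. Mycelia are macerated in a sterile mortar to a homogeneous inoculum and 200 μL is spread. 6.0 mm disks carry 40 μL of sample, air-dried. Plates are held 2 h at 4 °C, then incubated 48 h at 28 °C. Solvent-disk, organism and sterility controls are included. Triplicate.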

[2] = system: Staphylococcus aureus; assay: Antimicrobial activity against Staphylococcus aureus subsp. aureus DSM 799 incubated for 24 hrs by disk diffusion method
In short: (§2)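 CLSI disk diffusion on nutrient agar, 4 mm deep, spread with 200 μL inoculum. 6.0 mm paper disks carry 40 μL of sample in HPLC-grade MeOH (0.1 to 10 μg/mL), air-dried. Plates are held 2 h at 4 °C, then incubated 24 h at 37 °C. Controls are streptomycin and gentamicin plus a solvent disk. MIC is derived per CLSI, triplicate.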

[3] = system: Aspergillus aculeatus; assay: Antimicrobial activity against Aspergillus aculeatus incubated for 48 hrs by disk diffusion method; in short: as §1
[4] = system: Acinetobacter sp.; assay: Antimicrobial activity against Acinetobacter sp. BD4 DSM 586 incubated for 24 hrs by disk diffusion method; in short: as §2
[5] = system: Bacillus subtilis; assay: Antimicrobial activity against Bacillus subtilis DSM 1088 incubated for 24 hrs by disk diffusion method; in short: as §2
[6] = system: Escherichia coli; assay: Antimicrobial activity against Escherichia coli DSM 1116 incubated for 24 hrs by disk diffusion method; in short: as §2

Compound | MIC [1] | MIC ([2]; DSM 799, 24 h) [µg/mL] | MIC [3] | MIC ([4]; BD4 DSM 586, 24 h) [µg/mL] | MIC ([5]; DSM 1088, 24 h) [µg/mL] | MIC ([6]; DSM 1116, 24 h) [µg/mL] | MIC [2] [µg/mL] | MIC [4] [µg/mL] | MIC [5] [µg/mL] | MIC [6] [µg/mL]
CC(C)=CCC[C@]1(C)[C@@H]2[C@H]1C=C(C(=O)O)C[C@@H]2O | inactive | > 10 | inactive | 5 (≈ 20 µM) | > 10 | 5 (≈ 20 µM) |  |  |  | 
CC[C@@H](C)[C@H]1C=C[C@H]2[C@H](O)[C@H](O)C[C@@H](C)[C@@H]2[C@@]1(C)C(=O)/C=C/OC | inactive | 1 (≈ 2.97 µM) | inactive | > 10 | > 10 | 5 (≈ 14.9 µM) |  |  |  | 
C=C(C(=O)O)[C@H](CCCC)C(=O)O | inactive | 10 (≈ 53.7 µM) | inactive | 1 (≈ 5.37 µM) | > 10 | 10 (≈ 53.7 µM) |  |  |  | 
C=C(C(=O)O)[C@H](CCCCCC)C(=O)O | inactive | 10 (≈ 46.7 µM) | inactive | 1 (≈ 4.67 µM) | > 10 | 10 (≈ 46.7 µM) |  |  |  | 
CC[C@@H](C)[C@H]1C=C[C@H]2[C@H](O)[C@H](O)C[C@@H](C)[C@@H]2[C@@]1(C)C(=O)/C=C\O | inactive | > 10 | inactive | 10 (≈ 31 µM) | > 10 | 5 (≈ 15.5 µM) |  |  |  | 
CN[C@@H]1[C@H](O[C@H]2[C@H](O[C@H]3[C@H](O)[C@@H](O)[C@H](N=C(N)N)[C@@H](O)[C@@H]3N=C(N)N)O[C@@H](C)[C@]2(O)C=O)O[C@@H](CO)[C@H](O)[C@H]1O [STREPTOMYCIN] |  | 5 (≈ 8.6 µM) |  | 10 (≈ 17.2 µM) | 5 (≈ 8.6 µM) | 1 (≈ 1.72 µM) |  |  |  | 
GENTAMICIN |  |  |  |  |  |  | 1 | 5 | 1 | 1
COC1=C(C2=C(OC)C(=O)c3cc4c(c(O)c3C2=O)C(=O)O[C@H](C)C4)C(=O)c2c(cc3c(c2O)C(=O)O[C@H](C)C3)C1=O | inactive |  | inactive |  |  |  |  |  |  | 
COc1cc(O)c2c(O)c3c(c4c2c1[C@]1(C4)C(C)=CCCC1(C)C)[C@H](O)[C@@]1(O)CC(O)=C(C(N)=O)C(=O)[C@@]1(O)C3=O | inactive |  | inactive |  |  |  |  |  |  | 
C[C@]1(C(=O)O)[C@@H]2C=C(C(=O)O)CC[C@@H]21 | inactive | > 10 | inactive | 5 (≈ 25.5 µM) | > 10 | 10 (≈ 51 µM) |  |  |  | 
